According to paper PMC10328739 (Small (Weinheim an der Bergstrasse, Germany), 2021):

Tests used:
[1] = Screening of micelle elongation; type: physicochemical; conditions: T2 micelles
How it was run: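 Drug loaded into T2 micelles at polymer/drug w/w 10/0, 10/1, 10/2, 10/4 and 10/8. Particle size and size distribution followed over time by DLS. Polymer concentration (1.25–80 mg mL⁻¹), temperature (4, 25, 37 °C) and NaCl (up to ≈4%) also varied. Each formulation scored as spherical, sphere+worm mix, worm, or precipitate.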

[2] = Maximal drug solubilization in POx micelles; type: physicochemical
[3] = test system: BRCA1-mutant human breast carcinoma xenograft MDA-MB-436; experiment: Tumor inhibition, MDA-MB-436 xenograft; type: in vivo, athymic nude mice; conditions: 20 mg kg^−1 IV, twice a week, six injections

mass fraction of drug that inhibited elongation [1] [%]	maximal solubilization ([2]; in T2 micelles) [mg/mL]	maximal solubilization ([2]; in T3 micelles) [mg/mL]	Structure (SMILES)	antitumor activity (tumor growth inhibition) [3]
≤ 10			CC(=O)O[C@H]1C(=O)[C@@]2(C)[C@H]([C@H](OC(=O)c3ccccc3)[C@]3(O)C[C@H](OC(=O)[C@H](O)[C@@H](NC(=O)c4ccccc4)c4ccccc4)C(C)=C1C3(C)C)[C@]1(OC(C)=O)CO[C@@H]1C[C@@H]2O [Paclitaxel]	
≤ 10	4	8	CS(=O)(=O)c1ccc(C(=O)Nc2ccc(Cl)c(-c3ccccn3)c2)c(Cl)c1 [Vismodegib]	
			O=C(c1cc(Cc2n[nH]c(=O)c3ccccc23)ccc1F)N1CCN(C(=O)C2CC2)CC1 [Olaparib]	neither the blank spherical micelles nor the free olaparib (20 mg kg^−1) displayed inhibition of the tumor growth
≤ 10	4	8	CC1(C)CCC(c2ccc(Cl)cc2)=C(CN2CCN(c3ccc(C(=O)NS(=O)(=O)c4ccc(N[C@H](CCN5CCOCC5)CSc5ccccc5)c(S(=O)(=O)C(F)(F)F)c4)cc3)CC2)C1 [ABT-263]	
